Experimental data published in ChEMBL document CHEMBL1137710, “Synthesis and in vitro antitumor activity of new quinoxaline derivatives” (2009).

How the values were obtained:
Assay type in all cases: functional
SR = test: Growth inhibition of human SR cells after 48 hrs by sulforhodamine B assay
In short: (§1)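 Run in the NCI 60-human-tumour-cell-line panel, tested over a 5-log dose range. Dose–response curves gave three values per cell line, each as a log10 molar concentration: GI50 (50% inhibition of net cell growth), TGI (total inhibition of net growth) and LC50 (50% net cell death). The mean graph midpoint is the arithmetic mean over all lines, with insensitive lines entered at the highest concentration tested.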

NCI-H23 = test: Growth inhibition of human NCI-H23 cells after 48 hrs by sulforhodamine B assay; conditions: NCI-H23, 48 h
In short: (§2)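 NCI 60-human-tumor-cell-line panel, with compounds tested over a 5-log dose range. Values are taken from dose-response curves as log10 molar concentrations: GI50 is 50% net growth inhibition, TGI is total growth inhibition, and LC50 is 50% net cell death.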

OVCAR-8 = test: Growth inhibition of human OVCAR8 cells after 48 hrs by sulforhodamine B assay; conditions: OVCAR-8, 48 h; in short: as §2
SK-MEL-28 = test: Growth inhibition of human SK-MEL-28 cells after 48 hrs by sulforhodamine B assay; conditions: SK-MEL-28, 48 h; in short: as §2
COLO 205 = test: Growth inhibition of human COLO205 cells after 48 hrs by sulforhodamine B assay; conditions: COLO 205, 48 h; in short: as §2
MCF7 [1] = test: Growth inhibition of human MCF7 cells after 48 hrs by sulforhodamine B assay; conditions: MCF7, 48 h; in short: as §2
PC-3 = test: Growth inhibition of human PC3 cells after 48 hrs by sulforhodamine B assay; conditions: PC-3, 48 h; in short: as §2
SF-295 = test: Growth inhibition of human SF295 cells after 48 hrs by sulforhodamine B assay; conditions: SF-295, 48 h; in short: as §2
[2] = Growth inhibition of human Hs 578T cells after 48 hrs by sulforhodamine B assay; in short: as §2
UACC-257 = test: Growth inhibition of human UACC257 cells after 48 hrs by sulforhodamine B assay; conditions: UACC-257, 48 h; in short: as §1
SK-MEL-5 = test: Growth inhibition of human SK-MEL-5 cells after 48 hrs by sulforhodamine B assay; conditions: SK-MEL-5, 48 h; in short: as §2
A549 = test: Growth inhibition of human A549 cells after 48 hrs by sulforhodamine B assay; conditions: A549, 48 h; in short: as §2
MDA-MB-435 = test: Growth inhibition of human MDA-MB-435 cells after 48 hrs by sulforhodamine B assay; conditions: MDA-MB-435, 48 h; in short: as §2
OVCAR-5 = test: Growth inhibition of human OVCAR5 cells after 48 hrs by sulforhodamine B assay; conditions: OVCAR-5, 48 h; in short: as §2
MCF7 [3] = test: Anticancer activity against human MCF7 cells assessed as cell growth at 100 uM after 48 hrs by sulforhodamine B assay; conditions: MCF7, 48 h, read-out: Activity
SK-MEL-2 = test: Growth inhibition of human SK-MEL-2 cells after 48 hrs by sulforhodamine B assay; conditions: SK-MEL-2, 48 h; in short: as §2
SNB-19 = test: Growth inhibition of human SNB19 cells after 48 hrs by sulforhodamine B assay; conditions: SNB-19, 48 h; in short: as §1
RXF 393 = test: Growth inhibition of human RXF393 cells after 48 hrs by sulforhodamine B assay; conditions: RXF 393, 48 h; in short: as §2
HCT-116 = test: Growth inhibition of human HCT116 cells after 48 hrs by sulforhodamine B assay; conditions: HCT-116, 48 h; in short: as §2
DU-145 = test: Growth inhibition of human DU145 cells after 48 hrs by sulforhodamine B assay; conditions: DU-145, 48 h; in short: as §2
SF-268 [4] = test: Anticancer activity against human SF268 cells assessed as cell growth at 100 uM after 48 hrs by sulforhodamine B assay; conditions: SF-268, 48 h, read-out: Activity
[5] = Growth inhibition of human […] cells after 48 hrs by sulforhodamine B assay; in short: as §2
NCI-H322M = test: Growth inhibition of human NCI-H322M cells after 48 hrs by sulforhodamine B assay; in short: as §2
SF-268 [6] = test: Growth inhibition of human SF268 cells after 48 hrs by sulforhodamine B assay; conditions: SF-268, 48 h; in short: as §2
NCI-H460 = test: Anticancer activity against human NCI-H460 cells assessed as cell growth at 100 uM after 48 hrs by sulforhodamine B assay; conditions: NCI-H460, 48 h, read-out: Activity
U-251 = test: Growth inhibition of human U251 cells after 48 hrs by sulforhodamine B assay; conditions: U-251, 48 h; in short: as §1
IGROV-1 = test: Growth inhibition of human IGROV1 cells after 48 hrs by sulforhodamine B assay; conditions: IGROV-1, 48 h; in short: as §2
LOX IMVI = test: Growth inhibition of human LOXIMVI cells after 48 hrs by sulforhodamine B assay; in short: as §2
SW-620 = test: Growth inhibition of human SW620 cells after 48 hrs by sulforhodamine B assay; conditions: SW-620, 48 h; in short: as §1
[7] = read-out: pLC50 (the source's name) (converted)

COc1ccc(Oc2nc3cc(N)cc(N)c3nc2-c2ccccc2)cc1
GI50 (SR): 18.6 µM | LC50 (concentration giving 50% net cell death) (SR): > 100 µM | TGI (SR; read-out: pTGI (converted)): > 100 µM | GI50 (NCI-H23): 25.1 µM | LC50 (50% net cell kill concentration) (NCI-H23): > 100 µM | TGI (NCI-H23; read-out: pTGI (converted)): > 100 µM | GI50 (OVCAR-8): 32.4 µM | CC50 (OVCAR-8; [7]): > 100 µM | TGI (OVCAR-8; read-out: pTGI (converted)): > 100 µM | GI50 (SK-MEL-28): 19.5 µM | CC50 (SK-MEL-28; [7]): > 100 µM | TGI (SK-MEL-28; read-out: pTGI (converted)): 49 µM | GI50 (COLO 205): > 100 µM | LC50 (50% net cell kill) (COLO 205): > 100 µM | TGI (COLO 205; read-out: pTGI (converted)): > 100 µM | GI50 (MCF7 [1]): 47.9 µM | CC50 (MCF7 [1]; [7]): > 100 µM | TGI (MCF7 [1]; read-out: pTGI (converted)): > 100 µM | GI50 (PC-3): 15.1 µM | CC50 (PC-3; [7]): > 100 µM | TGI (PC-3; read-out: pTGI (converted)): > 100 µM | GI50 (SF-295): 23.4 µM | LC50 (50% net cell kill) (SF-295): > 100 µM | TGI (SF-295; read-out: pTGI (converted)): 52.5 µM | GI50 [2]: 24.5 µM | CC50 [2, 7]: > 100 µM | TGI ([2]; read-out: pTGI (converted)): > 100 µM | GI50 (UACC-257): > 100 µM | CC50 (UACC-257; [7]): > 100 µM | TGI (UACC-257; read-out: pTGI (converted)): > 100 µM | GI50 (SK-MEL-5): 44.7 µM | CC50 (SK-MEL-5; [7]): > 100 µM | TGI (SK-MEL-5; read-out: pTGI (converted)): > 100 µM | GI50 (A549): 37.2 µM | LC50 (A549): > 100 µM | TGI (A549; read-out: pTGI (converted)): > 100 µM | GI50 (MDA-MB-435): 40.7 µM | CC50 (MDA-MB-435; [7]): > 100 µM | TGI (MDA-MB-435; read-out: pTGI (converted)): > 100 µM | GI50 (OVCAR-5): 95.5 µM | CC50 (OVCAR-5; [7]): > 100 µM | TGI (OVCAR-5; read-out: pTGI (converted)): > 100 µM | growth at 100 µM (MCF7 [3]): -89% | GI50 (SK-MEL-2): 25.1 µM | CC50 (SK-MEL-2; [7]): > 100 µM | TGI (SK-MEL-2; read-out: pTGI (converted)): 87.1 µM | GI50 (SNB-19): 64.6 µM | LC50 (SNB-19): > 100 µM | TGI (SNB-19; read-out: pTGI (converted)): > 100 µM | GI50 (RXF 393): 20 µM | CC50 (RXF 393; [7]): > 100 µM | TGI (RXF 393; read-out: pTGI (converted)): 74.1 µM | GI50 (HCT-116): 28.8 µM | LC50 (concentration causing 50% net cell death) (HCT-116): > 100 µM | TGI (HCT-116; read-out: pTGI (converted)): 75.9 µM | GI50 (DU-145): 69.2 µM | CC50 (DU-145; [7]): > 100 µM | TGI (DU-145; read-out: pTGI (converted)): > 100 µM | growth at 100 µM (SF-268 [4]): -56% | GI50 [5]: 10.5 µM | LC50 [5]: > 100 µM | TGI ([5]; read-out: pTGI (converted)): 70.8 µM | GI50 (NCI-H322M): > 100 µM | LC50 (NCI-H322M): > 100 µM | TGI (NCI-H322M; read-out: pTGI (converted)): > 100 µM | GI50 (SF-268 [6]): 20.9 µM | LC50 (SF-268 [6]): > 100 µM | TGI (SF-268 [6]; read-out: pTGI (converted)): > 100 µM | growth at 100 µM (NCI-H460): -48% | GI50 (U-251): 26.3 µM | LC50 (50% net cell kill) (U-251): > 100 µM | TGI (U-251; read-out: pTGI (converted)): > 100 µM | GI50 (IGROV-1): 25.1 µM | CC50 (IGROV-1; [7]): > 100 µM | TGI (IGROV-1; read-out: pTGI (converted)): > 100 µM | GI50 (LOX IMVI): 34.7 µM | LC50 (LOX IMVI): > 100 µM | TGI (LOX IMVI; read-out: pTGI (converted)): > 100 µM | GI50 (SW-620): 89.1 µM | CC50 (SW-620; [7]): > 100 µM | TGI (SW-620; read-out: pTGI (converted)): > 100 µM
